Results of several laboratories.
Lines come from different studies, so protocols differ.
Effect on: cell growth or viability

SMILES	cell line	test	setting	quantity	result
Cc1nc(Nc2ccc3c(c2)/C(=C/c2ccccc2)C(=O)N3Cc2ccccc2)c2ccccc2n1	B16	MTT	–	IC50	15.1 µM
Nc1ccc(/C=C/C(=O)NCc2cc3cc(-c4ccc(C(=O)N5CCC(F)(F)CC5)cc4)cc(-c4ccc(F)cc4)c3o2)cn1	BXPC-3	CCK-8	72 h	IC50	> 20 µM
C=CC(=O)NC1CCN(c2ncc3ncnc(Nc4ccc(Oc5ccc6c(c5)ncn6C)c(C)c4)c3n2)CC1	NCI-H2172	–	–	EC50	6.65 µM
O=C(O)c1cccnc1Nc1cccc(C(F)(F)F)c1	BXPC-3	SRB	48 h	GI50	> 30 µM
COc1cc2c3c(n(CCCNCCO)c(=O)c2cc1OC)-c1nc2c(cc1C3=O)OCO2	RD-ES	MTS	72 h	IC50	0.022 µM
Cc1sc2c(c1C)C(c1ccc(Cl)cc1)=N[C@@H](CC(=O)NCCCCCCCCNC(=O)COc1cccc3c1C(=O)N(C1CCC(=O)NC1=O)C3=O)c1nnc(C)n1-2 (stereo partly drawn)	BXPC-3	ATP luminescence	–	IC50	0.27 µM
Nc1ccc(/C=C/C(=O)N2CCc3c(oc4c(-c5ccc(F)cc5)cc(-c5ccc(C(=O)N6CCC(F)(F)CC6)nn5)cc34)C2)cn1	BXPC-3	CCK-8	72 h	IC50	> 20 µM
C=CC(=O)c1cccnc1Nc1cc(C(F)(F)F)ccc1OC	BXPC-3	SRB	48 h	GI50	6.19 µM
Cc1nc(Nc2ccc3c(c2)/C(=C/c2ccccc2)C(=O)N3C)c2ccccc2n1	B16	MTT	–	IC50	3.56 µM
COc1cc2c3c(n(CCCN4CCOCC4)c(=O)c2cc1OC)-c1nc2c(cc1C3=O)OCO2	RD-ES	MTS	72 h	IC50	0.608 µM
C=CC(=O)c1cccnc1Nc1cccc(C(F)(F)F)c1	BXPC-3	SRB	48 h	GI50	17.5 µM
Cc1nc(Nc2ccc3c(c2)C(C)(C)C(=O)N3)c2ccccc2n1	B16	MTT	–	IC50	14.8 µM
